This note sets out measurements from ChEMBL document CHEMBL1148330, “Synthesis and biological evaluation of 14-alkoxymorphinans. 21. Novel 4-alkoxy and 14-phenylpropoxy derivatives of the mu opioid receptor antagonist cyprodime” (J Med Chem, 2004).

Structures are written as SMILES.

The target of test [1] is T1, Kappa-type opioid receptor (Homo sapiens, UniProt P41145). As to the kind of experiment: Percent maximal stimulation of [35S]GTP-gamma-S, binding to recombinant human Opioid receptor kappa 1 expressed in CHO cells. The test is classed as functional, cell-based. In a few lines: (§1)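 Membranes from CHO cells stably expressing human µ, δ or κ opioid receptor, incubated with varying concentrations of compound in a [35S]GTPγS binding assay. Emax is % maximal stimulation of [35S]GTPγS binding. EC50 is the concentration giving 50% of the Emax value. Mean ± SEM.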
On the technique in general: Binding of GTPγS marks nucleotide exchange on a G protein.

The target of test [2] is Mu-type opioid receptor (Rattus norvegicus, UniProt P33535). As to the kind of experiment: Binding affinity determined by displacing [3H]DAMGO from Opioid receptor mu 1 in rat brain membranes. The test is classed as cell membranes. In a few lines: (§2)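 Competitive radioligand binding in rat brain membranes: [3H]DAMGO (µ), [3H][Ile5,6]deltorphin II (δ), [3H]U69,593 (κ). Ki reported as mean ± SEM. Selectivity ratios are Ki δ/Ki µ and Ki κ/Ki µ.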

Another test is filed under the species Rattus norvegicus. As to the kind of experiment: Selectivity ratio of binding affinities between kappa opioid receptors and mu opioid receptors in rat brain membranes. The test is classed as cell membranes. Put shortly:
as §2

In test [3] the test system is Mus musculus. As to the kind of experiment: Effective dose (sc) required for antinociceptive potency in vivo in the paraphenylquinone writhing (PPQ) test in mice. The class given is functional. (In general: Writhing tests count abdominal constrictions after an irritant is injected.)
Test [4] deals with Mus musculus. As to the kind of experiment: Effective dose (sc) required for antinociceptive potency in vivo in the hotplate (HP) test in mice. The test is classed as functional.
Test [5] deals with T2, Delta-type opioid receptor (Homo sapiens, UniProt P41143). As to the kind of experiment: Percent maximal stimulation of [35S]GTP-gamma-S, binding to recombinant human opioid receptor delta 1 expressed in CHO cells. The class given is functional, cell-based. Put shortly: as §1
Test [6] concerns the target T3, Mu-type opioid receptor (Homo sapiens, UniProt P35372). As to the kind of experiment: Percent maximal stimulation of [35S]GTP-gamma-S, binding to recombinant human Opioid receptor mu 1 expressed in CHO cells. The class given is functional, cell-based. Put shortly: as §1
Test [7] deals with T3, Mu-type opioid receptor. As to the kind of experiment: Concentration necessary to produce 50% of the Emax value, i.e. to stimulate [35S]GTP-gamma-S, binding to recombinant human Opioid receptor mu 1 expressed in CHO cells. The class given is functional, cell-based. In a few lines:
as §1

Test [8] has as its target Opioid receptors; mu & delta (Rattus norvegicus) (UniProt P33533+P33535). As to the kind of experiment: Selectivity ratio of binding affinities between delta opioid receptors and mu opioid receptors in rat brain membranes. The class given is cell membranes. Put shortly: as §2
Test [9] relates to Mus musculus. As to the kind of experiment: Effective dose (sc) required for antinociceptive potency in vivo in the tail-flick (TF) test in mice. The test is classed as functional.
Test [10] has as its target T2, Delta-type opioid receptor. As to the kind of experiment: Concentration necessary to produce 50% of the Emax value, i.e. to stimulate [35S]GTP-gamma-S, binding to recombinant human opioid receptor delta 1 expressed in CHO cells. The test is classed as functional, cell-based. Put shortly: as §1
Test [11] concerns the target Kappa-type opioid receptor (Rattus norvegicus, UniProt P34975). As to the kind of experiment: Binding affinity determined by displacing [3H]U69,593 from Opioid receptor kappa 1 in rat brain membranes. The class given is cell membranes. Put shortly:
as §2

Test [12] concerns the target T1, Kappa-type opioid receptor. As to the kind of experiment: Concentration necessary to produce 50% of the Emax value, i.e. to stimulate [35S]GTP-gamma-S, binding to recombinant human Opioid receptor kappa 1 expressed in CHO cells. The class given is functional, cell-based. In a few lines:
as §1

Test [13] concerns the target T3, Mu-type opioid receptor. The note with it: CHO.
The target of test [14] is T1, Kappa-type opioid receptor. As to the kind of experiment: Antagonistic activity against recombinant human Opioid receptor kappa 1 expressed in CHO cells when incubated with U69,593. The class given is functional, cell-based. In a few lines: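 Membranes from CHO cells stably expressing the human κ opioid receptor, incubated with the agonist U69,593 in the presence of varying concentrations of compound. Antagonist Ke values reported as mean ± SEM.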

T3 sequence (P35372 whole entry): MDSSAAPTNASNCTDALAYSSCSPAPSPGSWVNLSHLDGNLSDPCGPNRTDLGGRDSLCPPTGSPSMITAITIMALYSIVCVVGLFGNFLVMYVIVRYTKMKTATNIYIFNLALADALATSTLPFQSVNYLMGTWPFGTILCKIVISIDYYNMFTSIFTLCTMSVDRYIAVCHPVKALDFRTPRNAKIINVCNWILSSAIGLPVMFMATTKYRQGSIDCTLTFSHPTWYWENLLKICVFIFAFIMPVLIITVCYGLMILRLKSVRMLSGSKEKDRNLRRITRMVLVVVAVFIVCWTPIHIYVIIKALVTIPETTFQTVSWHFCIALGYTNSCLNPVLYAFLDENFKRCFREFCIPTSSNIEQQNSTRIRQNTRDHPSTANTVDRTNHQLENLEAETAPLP
T2 sequence (P41143 whole entry): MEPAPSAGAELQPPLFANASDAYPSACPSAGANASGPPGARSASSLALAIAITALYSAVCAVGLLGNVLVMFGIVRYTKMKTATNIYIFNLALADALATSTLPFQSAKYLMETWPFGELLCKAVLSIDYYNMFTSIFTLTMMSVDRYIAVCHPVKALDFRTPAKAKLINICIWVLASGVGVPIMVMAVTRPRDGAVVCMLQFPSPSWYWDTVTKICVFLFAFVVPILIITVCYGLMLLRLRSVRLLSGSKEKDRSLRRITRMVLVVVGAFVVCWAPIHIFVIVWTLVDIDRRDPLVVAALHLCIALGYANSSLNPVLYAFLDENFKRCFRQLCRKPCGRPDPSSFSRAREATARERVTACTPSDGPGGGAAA
Opioid receptors; mu & delta (Rattus norvegicus), sequence (P33533 whole entry, looked up): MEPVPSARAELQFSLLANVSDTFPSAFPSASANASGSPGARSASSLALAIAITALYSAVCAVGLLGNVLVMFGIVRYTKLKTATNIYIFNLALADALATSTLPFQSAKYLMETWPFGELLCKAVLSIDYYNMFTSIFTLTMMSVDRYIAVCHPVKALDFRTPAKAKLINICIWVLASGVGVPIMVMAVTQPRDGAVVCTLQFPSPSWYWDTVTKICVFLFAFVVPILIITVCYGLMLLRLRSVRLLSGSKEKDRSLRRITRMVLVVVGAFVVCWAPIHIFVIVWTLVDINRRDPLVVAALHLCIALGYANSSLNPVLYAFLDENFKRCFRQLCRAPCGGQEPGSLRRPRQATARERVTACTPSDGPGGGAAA
Opioid receptors; mu & delta (Rattus norvegicus), sequence (P33535 whole entry, looked up): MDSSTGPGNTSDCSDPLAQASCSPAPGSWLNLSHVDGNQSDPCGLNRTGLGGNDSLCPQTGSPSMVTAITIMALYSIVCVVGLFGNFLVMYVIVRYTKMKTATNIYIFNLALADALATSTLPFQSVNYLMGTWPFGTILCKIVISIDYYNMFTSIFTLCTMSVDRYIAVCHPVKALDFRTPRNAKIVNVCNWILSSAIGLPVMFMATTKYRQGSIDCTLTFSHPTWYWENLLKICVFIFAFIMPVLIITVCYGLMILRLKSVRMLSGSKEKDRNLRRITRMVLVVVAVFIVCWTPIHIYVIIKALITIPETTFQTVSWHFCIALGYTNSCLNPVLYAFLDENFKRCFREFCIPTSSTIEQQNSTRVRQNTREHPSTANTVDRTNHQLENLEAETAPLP
T1 sequence (P41145 whole entry): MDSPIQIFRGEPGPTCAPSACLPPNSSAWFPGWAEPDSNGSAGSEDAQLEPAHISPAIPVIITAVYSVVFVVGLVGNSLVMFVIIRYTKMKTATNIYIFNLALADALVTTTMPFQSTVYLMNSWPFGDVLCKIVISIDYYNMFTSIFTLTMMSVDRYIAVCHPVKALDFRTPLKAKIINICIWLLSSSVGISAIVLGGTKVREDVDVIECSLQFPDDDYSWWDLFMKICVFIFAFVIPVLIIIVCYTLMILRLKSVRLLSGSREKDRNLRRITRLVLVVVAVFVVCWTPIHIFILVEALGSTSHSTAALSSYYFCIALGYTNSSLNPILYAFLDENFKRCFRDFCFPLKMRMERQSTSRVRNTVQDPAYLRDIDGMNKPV
Mu-type opioid receptor (Rattus norvegicus, UniProt P33535), sequence (P33535 whole entry): as the sequence (P33535 whole entry, looked up) above
Kappa-type opioid receptor (Rattus norvegicus, UniProt P34975), sequence (P34975 whole entry): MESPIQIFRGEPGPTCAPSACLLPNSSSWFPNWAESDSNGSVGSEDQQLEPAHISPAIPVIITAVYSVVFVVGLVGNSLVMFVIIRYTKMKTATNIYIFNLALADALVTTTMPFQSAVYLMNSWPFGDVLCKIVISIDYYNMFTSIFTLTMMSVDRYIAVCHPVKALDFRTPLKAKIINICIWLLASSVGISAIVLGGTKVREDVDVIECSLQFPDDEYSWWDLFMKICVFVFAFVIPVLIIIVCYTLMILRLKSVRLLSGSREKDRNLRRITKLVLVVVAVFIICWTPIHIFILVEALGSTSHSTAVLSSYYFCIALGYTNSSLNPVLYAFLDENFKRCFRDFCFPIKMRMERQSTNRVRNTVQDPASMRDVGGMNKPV

As usually defined, the Emax is the maximal effect, on the per cent scale that the assay sets. By Ki is commonly meant a measure of affinity in units of concentration, obtained from inhibition or displacement. Lower therefore signals higher affinity. For orientation: ED50 means the midpoint of the dose-response relation. Read a high ED50 as weaker potency. By EC50 is commonly meant the concentration needed to bring the measured effect to its halfway point. `O=C1CC[C@@]2(OCCCc3ccccc3)[C@H]3Cc4cccc(O)c4[C@@]2(CCN3CC2CC2)C1`: the Emax in [1] worked out at 45.8%; in test [5], 49%; on Mu-type opioid receptor [6], 35%. Further, the Ki was found to be 0.4 µM on Mu-type opioid receptor [2] and 5.84 µM in test [11]. Also, the values for the Selectivity ratio (in the test listed under Rattus norvegicus; in [8]) were 15 and 13, respectively. For the same compound, the ED50 worked out at 1.4 µg/kg in the test with Mus musculus [3], 0.04 mg/kg in the test on Mus musculus [4] and 0.05 mg/kg in the test on Mus musculus [9]. Further, the results for the EC50 (at Mu-type opioid receptor [7]; in [10]; in test [12]) were 3.47 nM, 7.91 nM and 4.51 nM, respectively.
For `COc1cccc2c1[C@]13CCN(CC4CC4)[C@H](C2)[C@]1(OC)CCC(=O)C3` [CYPRODIME], the results for the maximal response (Emax) (in [1]; in test [5]; at Mu-type opioid receptor [6]) were 18.8%, 18% and 33%, respectively. The Ki on Mu-type opioid receptor [2] was determined as 10.6 µM; in test [11], 109 µM. Further, the figures for the Ke (on Mu-type opioid receptor [13]; in [14]) were 12.4 nM and 26.1 nM, respectively. The Selectivity ratio in the test listed under Rattus norvegicus stood at 10; in [8], 39. The figures for the EC50 in test [10] and in test [12] were 1100 nM and 117 nM, respectively.
For the compound `CCCCCCOc1cccc2c1[C@]13CCN(CC4CC4)[C@H](C2)[C@]1(OC)CCC(=O)C3`, the Ki on Mu-type opioid receptor [2] was 44.9 µM; in test [11], 441 µM. Besides, the Selectivity ratio in the test listed under Rattus norvegicus amounted to 9.8; in [8], 26.
The corresponding values for `CO[C@@]12CCC(=O)C[C@@]13CCN(CC1CC1)[C@@H]2Cc1cccc(OCCCc2ccccc2)c13` are 43.3 µM, 208 µM, 4.8 and 33.
With `CCCCOc1cccc2c1[C@]13CCN(CC4CC4)[C@H](C2)[C@]1(OC)CCC(=O)C3`, the Ki turned out to be 13.8 µM on Mu-type opioid receptor [2] and 261 µM in [11]. In addition, the Ke at Mu-type opioid receptor [13] was found to be 11.1 nM; in test [14], 120 nM. For the same compound, the results for the Selectivity ratio (in the test listed under Rattus norvegicus; in test [8]) were 19 and 55, respectively. Besides, the Emax in test [5] was 22%. For the same compound, the EC50 on Mu-type opioid receptor [7] was over 10000 nM; in test [10], 1610 nM; in test [12], over 10000 nM.
As to `COc1cccc2c1[C@]13CCN(CC4CC4)[C@H](C2)[C@]1(OCCCc1ccccc1)CCC(=O)C3`, the Ki at Mu-type opioid receptor [2] came out at 0.34 µM; in [11] it was 7.36 µM. Also, the figures for the Selectivity ratio (in the test listed under Rattus norvegicus; in test [8]) were 22 and 50, respectively. Besides, the Ke in test [14] came to 2.52 nM. The results for the ED50 with Mus musculus [3], with Mus musculus [4] and in the test with Mus musculus [9] were 60 µg/kg, 0.3 mg/kg and 0.28 mg/kg, respectively. The figures for the Emax (in [5]; on Mu-type opioid receptor [6]) were 22% and 35%, respectively. Further, the EC50 was 1.97 nM on Mu-type opioid receptor [7], 20.6 nM in [10] and over 10000 nM in test [12].
On to `CCCCOc1cccc2c1[C@]13CCN(CC4CC4)[C@H](C2)[C@]1(OCCCc1ccccc1)CCC(=O)C3`, for which the Ki amounted to 14.9 µM on Mu-type opioid receptor [2] and 150 µM in [11]. The values for the Selectivity ratio (in the test filed under Rattus norvegicus; in test [8]) were 10 and 16, respectively.
Consider `CO[C@@]12CCC(=O)[C@]3(C)Oc4c(O)ccc5c4[C@@]31CCN(C)[C@@H]2C5`, for which the ED50 in the test with Mus musculus [3] was found to be 9 µg/kg; in the test with Mus musculus [4], 0.03 mg/kg; with Mus musculus [9], 0.03 mg/kg.
With `O=C1CC[C@@]2(OCCCc3ccccc3)[C@H]3Cc4cccc5c4[C@@]2(CCN3CC2CC2)C1O5` (some centres undefined), the Ki at Mu-type opioid receptor [2] was 0.84 µM; in [11] it was 22.8 µM. The Selectivity ratio in the test listed under Rattus norvegicus was determined as 27; in test [8] it was 55. Besides, the Ke in [14] is 8.54 nM. For the same compound, the ED50 with Mus musculus [3] worked out at 9.4 µg/kg; with Mus musculus [4] it was 0.68 mg/kg; in the test on Mus musculus [9] it was 0.187 mg/kg. In addition, the Emax in test [5] came out at 17%; at Mu-type opioid receptor [6], 43%. The EC50 on Mu-type opioid receptor [7] was 9.8 nM; in test [10], 86.8 nM; in test [12], over 10000 nM.
With `CO[C@@]12CCC(=O)C[C@@]13CCN(CC1CC1)[C@@H]2Cc1cccc(OCc2ccccc2)c13`, the Ki was found to be 11.6 µM on Mu-type opioid receptor [2] and 56.8 µM in test [11]. The Selectivity ratio worked out at 4.9 in the test listed under Rattus norvegicus and 18 in test [8].
